Consider 13 molecules from ChEMBL document CHEMBL1144868, “Modulation of P-glycoprotein-mediated multidrug resistance by flavonoid derivatives and analogues” (2003).

SMILES strings stand for the structures.

Assay type in all cases: functional, Homo sapiens
Assay [1] deals with K562. In words: Rhodamine-123 accumulation in K562 cells with or without expression of PGP protein at a concentration of 0.01 uM. In a few lines:
(§1)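 K562R (adriamycin-resistant, Pgp-expressing) cells, kept under continuous 10^-6 M adriamycin, were washed twice and suspended at 10⁶ cells/mL in RPMI. Modulator was added for 15 min at 37 °C, then rhodamine-123 at 0.05 µg/mL final for 1 h at 37 °C. Fluorescence at […] was read by flow cytometry in arbitrary units, as the mean of at least 3 independent experiments.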

Assay [2] relates to K562. The assay can be described thus: Rhodamine-123 accumulation in K562 cells with or without expression of PGP protein at a concentration of 0.1 uM. In a few lines: as §1
The test system of assay [3] is K562. In words: Rhodamine-123 accumulation in K562 cells with or without expression of PGP protein at a concentration of 1 uM. In a few lines:
as §1

Assay [4] has as its system K562. In words: Rhodamine-123 accumulation in K562 cells with or without expression of PGP protein at a concentration of 1 nM. In a few lines:
as §1

With `O=C(c1cc(=O)c2c(O)cccc2o1)N1CCN(Cc2ccccc2)CC1`, the Rhodamine-123 accumulation in the assay on K562 [1] was found to be 72 arbitrary units; in the assay with K562 [2] it was 95 arbitrary units; with K562 [3], 136 arbitrary units; in the assay with K562 [4] it was 45 arbitrary units.
`COc1cc(OC)c2c(=O)c(-c3ccccc3)coc2c1` [5,7-DIMETHOXYISOFLAVONE]: the Rhodamine-123 accumulation in the assay with K562 [1] is 54 arbitrary units; in the assay with K562 [2], 46 arbitrary units; in the assay with K562 [3], 49 arbitrary units; in the assay on K562 [4], 40 arbitrary units.
As to `O=C(NCc1ccc(Cl)cc1)c1cc(=O)c2c(O)cccc2o1`, the Rhodamine-123 accumulation is on record as 42 arbitrary units in the assay on K562 [1], 45 arbitrary units in the assay on K562 [2], 46 arbitrary units with K562 [3] and 50 arbitrary units in the assay with K562 [4].
Regarding `COc1cc(OC)c2c(c1)O/C(=C\c1ccccc1)C2=O`, the Rhodamine-123 accumulation in the assay on K562 [1] was 178 arbitrary units; with K562 [2] it was 203 arbitrary units; in the assay with K562 [3], 249 arbitrary units; in the assay with K562 [4] it was 40 arbitrary units.
In the same order, the values of `CN1CCN(C(=O)c2cc(=O)c3c(O)cccc3o2)CC1` are 134 arbitrary units, 138 arbitrary units, 207 arbitrary units and 76 arbitrary units.
`CC(=O)N1CCN(C(=O)c2cc(=O)c3c(O)cccc3o2)CC1`: the Rhodamine-123 accumulation with K562 [1] turned out to be 43 arbitrary units; in the assay on K562 [2], 37 arbitrary units; in the assay with K562 [3], 38 arbitrary units; with K562 [4], 41 arbitrary units.
With `C/C=C/C[C@@H](C)[C@@H](O)[C@H]1C(=O)N[C@@H](CC)C(=O)N(C)CC(=O)N(C)[C@@H](CC(C)C)C(=O)N[C@@H](C(C)C)C(=O)N(C)[C@@H](CC(C)C)C(=O)N[C@@H](C)C(=O)N[C@H](C)C(=O)N(C)[C@@H](CC(C)C)C(=O)N(C)[C@@H](CC(C)C)C(=O)N(C)[C@@H](C(C)C)C(=O)N1C` [CYCLOSPORINE], the Rhodamine-123 accumulation was 80 arbitrary units in the assay on K562 [1], 87 arbitrary units in the assay with K562 [2], 102 arbitrary units in the assay on K562 [3] and 72 arbitrary units with K562 [4].
For `O=C(c1ccccc1)N1CCN(C(=O)c2cc(=O)c3c(O)cccc3o2)CC1`, the Rhodamine-123 accumulation in the assay with K562 [1] is given as 45 arbitrary units; in the assay on K562 [2], 47 arbitrary units; in the assay on K562 [3] it was 42 arbitrary units; with K562 [4] it was 38 arbitrary units.
Turning to `CCN1CCN(C(=O)c2cc(=O)c3c(O)cccc3o2)CC1`, the Rhodamine-123 accumulation in the assay with K562 [1] stood at 44 arbitrary units; in the assay on K562 [2], 47 arbitrary units; in the assay with K562 [3] it was 85 arbitrary units; with K562 [4] it was 40 arbitrary units.
On to `COc1cc(OC)c2c(O)c(-c3ccccc3)cnc2c1`, for which the Rhodamine-123 accumulation was 43 arbitrary units in the assay on K562 [1], 55 arbitrary units with K562 [2], 82 arbitrary units in the assay on K562 [3] and 36 arbitrary units with K562 [4].
For `O=C(c1cc(=O)c2c(O)cccc2o1)N1CCOCC1`, the Rhodamine-123 accumulation with K562 [1] was 41 arbitrary units; with K562 [2] it was 44 arbitrary units; in the assay with K562 [3] it was 42 arbitrary units; with K562 [4] it was 39 arbitrary units.
Turning to `O=C(c1cc(=O)c2c(O)cccc2o1)N1CCN(c2ccccc2)CC1`, the Rhodamine-123 accumulation with K562 [1] is 40 arbitrary units; in the assay with K562 [2], 57 arbitrary units; in the assay with K562 [3], 82 arbitrary units; in the assay with K562 [4], 39 arbitrary units.
In the case of `O=C(c1cc(=O)c2c(O)cccc2o1)N1CCCCC1`, the Rhodamine-123 accumulation came to 46 arbitrary units with K562 [1], 44 arbitrary units in the assay on K562 [2], 45 arbitrary units with K562 [3] and 43 arbitrary units in the assay with K562 [4].
